The source made the active and inactive calls. The rule behind the calls is not given here.
Legend:
[1] = Inhibition of recombinant Salmonella typhimurium His6-tagged OASS-A expressed in Escherichia coli using OAS as substrate by discontinuous assay; set-up: species or system Salmonella enterica subsp. enterica serovar Typhimurium
[2] = Inhibition of recombinant Salmonella typhimurium His10-tagged OASS-B expressed in Escherichia coli using OAS as substrate by discontinuous assay; set-up: species or system Salmonella enterica subsp. enterica serovar Typhimurium
[3] = Binding affinity to recombinant Salmonella typhimurium His6-tagged OASS-A expressed in Escherichia coli by fluorimetric titration method; set-up: species or system Salmonella enterica subsp. enterica serovar Typhimurium
How it was run: (§1)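 OASS coenzyme fluorescence titrated with ligand. Conditions were 0.5−1.0 μM enzyme in 100 mM Hepes, pH 7.0, at 20 °C. Excitation was at 412 nm and the emission spectra were recorded. Intensity at 500 nm, minus the ligand-free signal, was fitted to a single-site binding isotherm to give Kdiss.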

[4] = Binding affinity to recombinant Salmonella typhimurium His10-tagged OASS-B expressed in Escherichia coli by fluorimetric titration method; set-up: species or system Salmonella enterica subsp. enterica serovar Typhimurium; how it was run: as §1
[5] = test system: Salmonella enterica subsp. enterica serovar Typhimurium; assay: Binding affinity to recombinant Salmonella typhimurium His6-tagged OASS-A expressed in Escherichia coli at <20 uM by fluorimetric titration method; how it was run: as §1
[6] = Solubility in 100 mM HEPES buffer at pH 7 containing 1% DMSO at >20 uM at 20 degC; assay type: physicochemical

Compound `O=C(O)[C@@]1(Cc2ccc(Cl)cc2)C[C@@H]1c1ccccc1` has an IC50 [1] of 14 µM, an IC50 [2] of 48 µM and a Kd [3] of 84 µM. It also gave a Kd [4] of 152 µM.

With `O=C(O)[C@]1(Cc2ccc(Cl)cc2)C[C@H]1c1ccccc1` the IC50 [1] was 0.099 µM, the IC50 [2] was 0.5 µM and the Kd [3] was 0.054 µM. The Kd [4] was 0.42 µM.

`O=C(O)[C@@]1(Cc2ccccc2)C[C@@H]1c1ccccc1` showed a Kd [3] of 50 µM and a Kd [4] of 197 µM.

With `O=C(O)[C@@]1(Cc2ccc(Cl)cc2)C[C@@H]1c1ccccc1` (racemic) the Kd [3] was 0.156 µM and the Kd [4] was 0.76 µM.

Compound `Cc1ccc(C[C@]2(C(=O)O)C[C@@H]2c2ccccc2)cc1` (racemic) has a Kd [3] of 0.077 µM and a Kd [4] of 1.2 µM.

`Cc1ccc(C[C@]2(C(=O)O)C[C@@H]2c2ccccc2)cc1` showed a Kd [3] of 81 µM and a Kd [4] of 121 µM.

In the case of `CC[C@]1(C(=O)O)C[C@@H]1c1ccccc1`, the Kd [3] is reported as 1200 µM and the Kd [4] is reported as > 2000 µM.

`O=C(O)[C@H]1C[C@@H]1c1ccccc1` (relative stereo) showed a Kd [3] of 9.2 µM and a Kd [4] of 148 µM.

Compound `CC[C@]1(C(=O)O)C[C@@H]1c1ccccc1` (racemic) has a Kd [3] of 15 µM and a Kd [4] of 720 µM.

`O=C(O)[C@@]1(Cc2ccccc2)C[C@@H]1c1ccccc1` (racemic) gave a Kd [3] of 0.2 µM and a Kd [4] of 4.1 µM.

`CC[C@@]1(C(=O)O)C[C@H]1c1ccccc1` gave a Kd [3] of 12.1 µM and a Kd [4] of 860 µM.

With `O=C(O)[C@@]1(CCc2ccccc2)C[C@@H]1c1ccccc1` (relative stereo) the Kd [3] was 14 µM and the Kd [4] was 27 µM.

Work on H-MNLNI-OH yielded a Kd [3] of 120 µM and a Kd [4] of 3000 µM.

Work on `O=C(O)[C@]1(Cc2ccccc2)C[C@H]1c1ccccc1` yielded a Kd [3] of 0.067 µM and a Kd [4] of 1.66 µM.

Work on `Cc1ccc(C[C@@]2(C(=O)O)C[C@H]2c2ccccc2)cc1` yielded a Kd [3] of 0.028 µM and a Kd [4] of 0.49 µM.

In the case of `CCOC(=O)[C@@]1(Cc2ccccc2)C[C@@H]1c1ccccc1` (relative stereo), the Activity [5] is reported as “inactive” and the solubility [6] is reported as “Insoluble”.

— ChEMBL document CHEMBL3784941, “Rational Design, Synthesis, and Preliminary Structure-Activity Relationships of α-Substituted-2-Phenylcyclopropane Carboxylic Acids as Inhibitors of Salmonella typhimurium O-Acetylserine Sulfhydrylase” (J Med Chem, 2016)
